Measured values published in ChEMBL document CHEMBL1125496, “New potent mitomycin derivatives: synthesis and antitumor activity of 7,7-(ethylenedioxy)mitomycins” (J Med Chem, 1992).

Experiments:
[1] = system: HeLa; assay: In vitro anticellular activity against HeLa cells.; type: functional, cell-based, Homo sapiens
Outline: (§1)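 HeLa S3 cells seeded on day 0, then exposed to drug for 1 h on day 1. Anticellular activity determined by a previously described method and reported as 1 h IC50 in μM.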

[2] = system: Mus musculus; assay: In vivo antitumor activity against P388 leukemia cells (ip)in mice and maximal increase in life span calculated as (T/C-1)*100 at the optimal dose of 4.0-6.0 mg/kg; type: functional
[3] = system: HeLa; assay: The compound was tested in vitro for its anticellular activity against HeLa cells.; type: functional, cell-based; details: Homo sapiens; outline: as §1
[4] = system: Mus musculus; assay: In vivo antitumor activity against P388 leukemia cells (ip)in mice and maximal increase in life span calculated as (T/C-1)*100 at the optimal dose of 0.50 mg/kg (%ILS max of mitomycin C at the optimal dose of 6.0 mg/kg); type: functional
[5] = system: Mus musculus; assay: In vivo antitumor activity against P388 leukemia cells (ip)in mice and maximal increase in life span calculated as (T/C-1)*100 at the optimal dose of 5 mg/kg (%ILS max of mitomycin C at the optimal dose of 6.0 mg/kg).; type: functional
[6] = system: Mus musculus; assay: In vivo antitumor activity against P388 leukemia cells (ip)in mice and maximal increase in life span calculated as (T/C-1)*100 at the optimal dose of 0.75 mg/kg (%ILS max of mitomycin C at the optimal dose of 6.0 mg/kg); type: functional
[7] = system: Mus musculus; assay: In vivo antitumor activity against P388 leukemia cells (ip)in mice and maximal increase in life span calculated as (T/C-1)*100 at the optimal dose of 2.5 mg/kg (%ILS max of mitomycin C at the optimal dose of 6.0 mg/kg).; type: functional
[8] = system: Mus musculus; assay: In vivo antitumor activity against P388 leukemia cells (ip)in mice and maximal increase in life span calculated as (T/C-1)*100 at the optimal dose of 0.39 mg/kg (%ILS max of mitomycin C at the optimal dose of 4.0 mg/kg).; type: functional
[9] = system: Mus musculus; assay: In vivo antitumor activity against P388 leukemia cells (ip)in mice and maximal increase in life span calculated as (T/C-1)*100 at the optimal dose of 5 mg/kg (%ILS max of mitomycin C at the optimal dose of 4.0 mg/kg).; type: functional
[10] = system: Mus musculus; assay: In vivo antitumor activity against P388 leukemia cells (ip)in mice and maximal increase in life span calculated as (T/C-1)*100 at the optimal dose of 3.1 mg/kg (%ILS max of mitomycin C at the optimal dose of 4.0 mg/kg).; type: functional
[11] = system: Mus musculus; assay: TIn vivo antitumor activity against P388 leukemia cells (ip)in mice and maximal increase in life span calculated as (T/C-1)*100 at the optimal dose of 5 mg/kg (%ILS max of mitomycin C at the optimal dose of 4.0 mg/kg).; type: functional
[12] = system: Mus musculus; assay: In vivo antitumor activity against P388 leukemia cells (ip)in mice and maximal increase in life span calculated as (T/C-1)*100 at the optimal dose of 13 mg/kg (%ILS max of mitomycin C at the optimal dose of 4.0 mg/kg).; type: functional
[13] = system: Mus musculus; assay: In vivo antitumor activity against P388 leukemia cells (ip)in mice and maximal increase in life span calculated as (T/C-1)*100 at the optimal dose of 3 mg/kg (%ILS max of mitomycin C at the optimal dose of 6.0 mg/kg); type: functional
[14] = system: Mus musculus; assay: In vivo antitumor activity against P388 leukemia cells (ip)in mice and maximal increase in life span calculated as (T/C-1)*100 at the optimal dose of 2.5 mg/kg (%ILS max of mitomycin C at the optimal dose of 4.0 mg/kg).; type: functional
[15] = system: Mus musculus; assay: In vivo antitumor activity against P388 leukemia cells (ip)in mice and maximal increase in life span calculated as (T/C-1)*100 at the optimal dose of 13 mg/kg (%ILS max of mitomycin C at the optimal dose of 6.0 mg/kg).; type: functional

`CO[C@@]12[C@H](COC(N)=O)C3=C(C(=O)C(C)=C(N)C3=O)N1C[C@@H]1N[C@@H]12` [MITOMYCIN] showed an IC50 ([1]; Homo sapiens, HeLa) of 0.81 µM and an ILS max [2] of 52%.
Work on `CCOC(=O)OC1=C(C)C2(OCCO2)C(=O)C2=C1N1C[C@@H]3N[C@@H]3[C@]1(OC)[C@@H]2COC(N)=O` yielded an IC50 [3] of 0.87 µM.
With `CO[C@@]12[C@H](COC(N)=O)C3=C(C(OC(C)=O)=C(C)C4(OCCO4)C3=O)N1C[C@@H]1N[C@@H]12` the IC50 ([1]; Homo sapiens, HeLa) was 4.4 µM and the ILS max [4] was 63%.
Compound `CO[C@@]12[C@H](COC(N)=O)C3=C(C(OC(=O)CCC(C)=O)=C(C)C4(OCCO4)C3=O)N1C[C@@H]1N[C@@H]12` has an IC50 ([1]; Homo sapiens, HeLa) of 0.59 µM and an ILS max [5] of 80%.
For `CCCCCCCCCCCC(=O)OC1=C(C)C2(OCCO2)C(=O)C2=C1N1C[C@@H]3N[C@@H]3[C@]1(OC)[C@@H]2COC(N)=O`, the ILS max [6] was 67% and the IC50 ([1]; Homo sapiens, HeLa) was 0.094 µM.
`CO[C@@]12[C@H](COC(N)=O)C3=C(C(=O)C(C)(Cl)C4(OCCO4)C3=O)N1C[C@@H]1N[C@@H]12` (stereo in doubt; 13b) was tested, and the IC50 ([1]; hela) was 3.2 µM and the ILS max [7] was 60%.
`CO[C@@]12[C@H](COC(N)=O)C3=C(C(=O)C(C)C4(OCCO4)C3=O)N1C[C@@H]1N[C@@H]12` (stereo partly specified) was tested, and the IC50 ([1]; Homo sapiens, HeLa) was 0.041 µM and the ILS max [8] was 69%.
For `CC1C(=O)C2=C(C(=O)C13OCCO3)[C@H](COC(N)=O)[C@@]1(O)[C@@H]3[C@H](CN21)N3C` (stereo partly specified), the IC50 ([1]; Homo sapiens, HeLa) was 4.4 µM and the ILS max [9] was 73%.
With `COC1=C(C)C2(OCCO2)C(=O)C2=C1N1C[C@@H]3N[C@@H]3[C@]1(OC)[C@@H]2COC(N)=O` the IC50 ([1]; Homo sapiens, HeLa) was 20 µM and the ILS max [10] was 41%.
`CO[C@@]12[C@H](COC(N)=O)C3=C(C(OC(=O)C(C)(C)C)=C(C)C4(OCCO4)C3=O)N1C[C@@H]1N[C@@H]12` gave an IC50 [3] of 8.1 µM.
`CO[C@@]12[C@H](COC(N)=O)C3=C(C(=O)C(C)(Cl)C4(OCCO4)C3=O)N1C[C@@H]1N[C@@H]12` (stereo in doubt; 13c) was tested, and the IC50 ([1]; hela) was 0.59 µM and the ILS max [7] was 73%.
Compound `CO[C@]12[C@@H]3[C@H](CN1C1=C(C(=O)C4(OCCO4)C(C)C1=O)[C@@H]2COC(N)=O)N3C` (stereo partly specified) has an IC50 ([1]; Homo sapiens, HeLa) of 3.1 µM and an ILS max [11] of 80%.
Compound `CN1[C@H]2[C@@H]1CN1C3=C(C(=O)C4(OCCO4)C(C)(Cl)C3=O)[C@H](COC(N)=O)[C@@]21O` (stereo partly specified) has an IC50 ([1]; Homo sapiens, HeLa) of 50 µM and an ILS max [12] of 59%.
`CO[C@@]12[C@H](COC(N)=O)C3=C(C(OC(=O)c4ccccc4)=C(C)C4(OCCO4)C3=O)N1C[C@@H]1N[C@@H]12` showed an ILS max [13] of 71% and an IC50 ([1]; Homo sapiens, HeLa) of 0.54 µM.
For `CCCCCCCC(=O)OC1=C(C)C2(OCCO2)C(=O)C2=C1N1C[C@@H]3N[C@@H]3[C@]1(OC)[C@@H]2COC(N)=O`, the IC50 ([1]; Homo sapiens, HeLa) was 0.36 µM.
`CO[C@@]12[C@H](COC(N)=O)C3=C(C(=O)C(C)C4(OCCO4)C3=O)N1C[C@H]1[C@@H]2N1C` (stereo partly specified) was tested, and the IC50 ([1]; Homo sapiens, HeLa) was 0.6 µM and the ILS max [14] was 53%.
Compound `CC(=O)OC1=C(C)C2(OCCO2)C(=O)C2=C1N1C[C@H]3[C@H](N3C)[C@]1(O)[C@H]2COC(N)=O` (stereo partly specified) has an IC50 ([1]; Homo sapiens, HeLa) of 4.4 µM and an ILS max [15] of 71%.
